Experimental data: ChEMBL document CHEMBL4138193, “Novel indole and triazole based hybrid molecules exhibit potent anti-adipogenic and antidyslipidemic activity by activating Wnt3a/β-catenin pathway” (Eur J Med Chem, 2018)
The source made the active and inactive calls. The rule behind the calls is not given here.

How the values were obtained:
Syrian golden hamster [1] = assay: Induction of reverse cholestrol transport in high fat diet-induced dyslipidemia Syrian Golden hamster model assessed as increase in LCAT mRNA expression in liver at 100 mg/kg, po administered for 1 week by qRT-PCR analysis; format: functional, organism-based; details: Mesocricetus auratus
Mus musculus [2] = species: Mus musculus; assay: Activation of Wnt3a/beta-catenin in mouse 3T3L1 cells assessed as induction of LEF1 expression at 20 uM after 16 to 24 hrs by Western blot analysis; format: cell-based
Syrian golden hamster [3] = assay: Induction of reverse cholestrol transport in high fat diet-induced dyslipidemia Syrian Golden hamster model assessed as reduction in weight gain at 100 mg/kg, po administered for 1 week; format: functional, organism-based; details: Mesocricetus auratus
Outline: (§1)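 Male Syrian Golden hamsters on 45% kCal HFD, dosed 100 mg/kg p.o. in 0.5% NaCMC for one week, 4 per group. Food intake and body weight recorded daily. At the end, animals were saline-perfused and liver and eWAT were excised and weighed. Paraffin sections stained with H&E and imaged at 20x.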

Mus musculus [4] = species: Mus musculus; assay: Activation of Wnt3a/beta-catenin in mouse 3T3L1 cells assessed as down-regulation of cyclinD1 expression at 20 uM after 16 to 24 hrs in presence of FH353 by Western blot analysis; format: cell-based
Outline: (§2)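 Confluent 3T3-L1 cells given differentiation media (IBMX/insulin/dexamethasone) with 20 µM compound, with or without the β-catenin/TCF inhibitor FH353 (10 µM). Proteins isolated at 16 and 24 h and Western blotted after SDS-PAGE and nitrocellulose transfer. Blocking in 5% milk/TBS-T, primary antibody overnight at 4 °C, chemiluminescent detection, β-actin control, three independent experiments.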

Syrian golden hamster [5] = assay: Induction of reverse cholestrol transport in high fat diet-induced dyslipidemia Syrian Golden hamster model assessed as increase in ABCG8 mRNA expression in eWAT at 100 mg/kg, po administered for 1 week by qRT-PCR analysis; format: functional, organism-based; details: Mesocricetus auratus
C3H 10T1/2 = assay: Anti-adipogenic activity in mouse C3H10T1/2 cells assessed as reduction in lipid accumulation at early differentiation stage at 20 uM measured up to 3 days by Oil Red O absorbance method; format: functional, cell-based
Outline: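 3T3-L1 or C3H10T1/2 cells given 20 µM compound with differentiation media for different time periods. Oil red O stain extracted from accumulated lipid with isopropanol and absorbance read at 492 nm. n=3, mean ± SD, Student t test against MDI+ group.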

3T3-L1 = assay: Cytotoxicity against mouse 3T3L1 cells at 1 to 1000 uM after 24 hrs by MTT assay; format: cell-based; details: 3t3-l1, 24 h
Outline: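 3T3-L1 cells seeded at 1×10^4 per well and grown 24 hr, then exposed to 1–1000 µM for 24 hr. Medium was replaced with MTT medium ([…]) for 3 hr and the formazan dissolved in DMSO. Absorbance read at 570 nm; three independent experiments, mean ± SD.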

Mus musculus [6] = species: Mus musculus; assay: Activation of Wnt3a/beta-catenin in mouse 3T3L1 cells assessed as down-regulation of CDK6 expression at 20 uM after 16 to 24 hrs in presence of FH353 by Western blot analysis; format: cell-based; outline: as §2
Syrian golden hamster [7] = assay: Induction of reverse cholestrol transport in high fat diet-induced dyslipidemia Syrian Golden hamster model assessed as increase in PPARalpha mRNA expression in liver at 100 mg/kg, po administered for 1 week by qRT-PCR analysis; format: functional, organism-based; details: Mesocricetus auratus
Syrian golden hamster [8] = assay: Induction of reverse cholestrol transport in high fat diet-induced dyslipidemia Syrian Golden hamster model assessed as reduction in hepatic lipid vacuoles hypertrophy at 100 mg/kg, po administered for 1 week by H and E staining based assay; format: functional, organism-based; details: Mesocricetus auratus
Mus musculus [9] = species: Mus musculus; assay: Activation of Wnt3a/beta-catenin in mouse 3T3L1 cells assessed as down-regulation of AP2 mRNA expression at 20 uM by qRT-PCR analysis; format: cell-based
Outline: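 3T3-L1 cells differentiated with IBMX/dexamethasone/insulin media with or without 20 µM compound over the differentiation period. RNA extracted with TRIZOL, 500 ng reverse-transcribed to cDNA, then quantitative real-time PCR. Three independent experiments run in triplicate, mean ± SD, one-way ANOVA with Bonferroni posttest.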

Syrian golden hamster [10] = assay: Induction of reverse cholestrol transport in high fat diet-induced dyslipidemia Syrian Golden hamster model assessed as decrease in CETP mRNA expression in liver at 100 mg/kg, po administered for 1 week by qRT-PCR analysis; format: functional, organism-based; details: Mesocricetus auratus
Syrian golden hamster [11] = assay: Induction of reverse cholestrol transport in high fat diet-induced dyslipidemia Syrian Golden hamster model assessed as reduction in liver weight at 100 mg/kg, po administered for 1 week; format: functional, organism-based; details: Mesocricetus auratus; outline: as §1
Mus musculus [12] = species: Mus musculus; assay: Activation of Wnt3a/beta-catenin in mouse 3T3L1 cells assessed as down-regulation of CDK2 expression at 20 uM after 16 to 24 hrs in presence of FH353 by Western blot analysis; format: cell-based; outline: as §2
Syrian golden hamster [13] = assay: Effect on serum HDL level in high fat diet-induced dyslipidemia Syrian Golden hamster model at 100 mg/kg, po administered for 1 week followed by overnight fasting post last dose by clinical bio-analyzer analysis; format: ADME, organism-based, Mesocricetus auratus; details: in vivo, 168 h
Outline: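 Male Syrian Golden hamsters (8-10 weeks, 100-120 g), 4 per group, given 45% kCal high fat diet for 4 days, then HFD plus oral dosing in 0.5% w/v NaCMC for one week. After an overnight fast, blood was taken from the retro-orbital plexus under anesthesia and serum was analysed on a clinical bio-analyzer. Mean ± SEM; one-way ANOVA with Bonferroni post-test.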

Mus musculus [14] = species: Mus musculus; assay: Activation of Wnt3a/beta-catenin in mouse 3T3L1 cells assessed as down-regulation of CDK4 expression at 20 uM after 16 to 24 hrs in presence of FH353 by Western blot analysis; format: cell-based; outline: as §2
Mus musculus [15] = species: Mus musculus; assay: Activation of Wnt3a/beta-catenin in differentiated mouse 3T3L1 cells assessed as down-regulation of C/EBPalpha protein expression at 20 uM after 16 to 24 hrs by Western blot analysis
Outline: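 3T3-L1 preadipocytes grown to confluence in high-glucose DMEM/10% FBS, then given differentiation media (0.5 mM IBMX, 5 µg/ml insulin, 250 nM dexamethasone) with or without 20 µM compound. Protein isolated at set time points, lysed with protease/phosphatase inhibitors, BCA-quantified, resolved by 8–12% SDS-PAGE, immunoblotted with ECL detection. β-actin loading control, densitometry normalized to actin, n=3.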

Syrian golden hamster [16] = assay: Anti-dyslipidemic activity in high fat diet-induced dyslipidemia Syrian Golden hamster model assessed as decrease in serum ALT levels at 100 mg/kg, po administered for 1 week followed by overnight fasting post last dose by clinical bio-analyzer analysis; format: functional, organism-based; details: Mesocricetus auratus
Outline: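 Male Syrian golden hamsters (8–10 wk, 100–120 g), 4 per group, given 45% kcal HFD for 4 days, then 100 mg/kg p.o. in 0.5% NaCMC daily for one week alongside HFD. Blood taken from retro-orbital plexus after overnight fast. TG, HDL, LDL, ALT, AST measured on a clinical bio-analyzer and NEFA by kit. Mean ± SEM, one-way ANOVA with Bonferroni.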

Syrian golden hamster [17] = assay: Induction of reverse cholestrol transport in high fat diet-induced dyslipidemia Syrian Golden hamster model assessed as decrease in CYP7A1 mRNA expression in liver at 100 mg/kg, po administered for 1 week by qRT-PCR analysis; format: functional, organism-based; details: Mesocricetus auratus

Activity (Mus musculus [15]): Active
Compound: Cc1ccc(S(=O)(=O)N(Cc2cn(Cc3cccc(F)c3F)nn2)Cc2cn(S(=O)(=O)c3ccc(C)cc3)c3ccccc23)cc1
Activity (Syrian golden hamster [1]): Active | Activity (Mus musculus [2]): Active | Activity (Syrian golden hamster [3]): Active | Activity (Mus musculus [4]): inactive | Activity (Syrian golden hamster [5]): Active | Activity (C3H 10T1/2): Active | Activity (3T3-L1): Non-Toxic | Activity (Mus musculus [6]): inactive | Activity (Syrian golden hamster [7]): Active | Activity (Syrian golden hamster [8]): Active | Activity (Mus musculus [9]): Active | Activity (Syrian golden hamster [10]): Active | Activity (Syrian golden hamster [11]): Active | Activity (Mus musculus [12]): inactive | Activity (Syrian golden hamster [13]): Non-Toxic | Activity (Mus musculus [14]): inactive | Activity (Syrian golden hamster [16]): Active | Activity (Syrian golden hamster [17]): Active
